Marks after values point to notes of the source that are not given here.
Assays:
[1] = Safety and tolerability assessments; type: in vivo, human; settings: for Deaths / Discontinuations due to TEAEs / Number of TEAEs / Patients reporting TEAEs / Serious TEAEs: ATI-450 n=24
[2] = Plasma pharmacokinetics, single ascending dose cohorts; type: in vivo, human; settings: for Tmax / half-life / AUC(0-inf) / AUC(0-t) / Cmax / Vd/F: human, plasma, oral; for CL/F: fasted, mean ± SD
[3] = Plasma pharmacokinetics, multiple ascending dose cohorts; type: in vivo, human; settings: for Tmax at 7 day: median (range)
[4] = tested on: p-HSP27 (phosphorylated heat shock protein 27); experiment: Ex vivo lipopolysaccharide-stimulated whole blood PD assay, p-HSP27; type: cell-based, human; settings: inhibitory Emax model, all SAD/MAD cohorts
In short: (§1)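 Healthy adults were dosed orally, fasted. 10 mL blood was drawn: SAD pre-dose, 1, 12 and 24 h; MAD days 1 and 7 pre-dose, 4 and 12 h. Each analyte was read unstimulated, after ex vivo LPS, and after LPS plus 10 μM added test compound. Values were scaled to % day 1 pre-dose (LPS as maximum signal, spiked LPS as maximum inhibition). Plasma levels vs % inhibition were fit by inhibitory Emax (E0, Imax, IC50).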

TNF-α = experiment: Ex vivo lipopolysaccharide-stimulated whole blood PD assay, TNF-α; type: cell-based, human
In short: as §1

IL-1β = experiment: Ex vivo lipopolysaccharide-stimulated whole blood PD assay, IL-1β; type: cell-based, human
In short: as §1

IL-6 [5] = experiment: Ex vivo lipopolysaccharide-stimulated whole blood PD assay, IL-6; type: cell-based, human
In short: as §1

IL-6 [6] = experiment: Human whole blood stimulated with IL-1β, IL-6 inhibition; type: cell-based; settings: data not shown
neutrophils = experiment: Clinical laboratory neutrophil counts; type: in vivo, human; settings: 50 mg BID group
[7] = tested on: rat streptococcal cell wall arthritis model; settings: cited from earlier work
murine model of NOMID = settings: cited from earlier work
[8] = SAD and MAD cohorts, ATI-450 n=48
[9] = inhibitory Emax model, all SAD/MAD cohorts
[10] = maximum observed (up to), versus baseline

For Cc1cnc(-c2ccnc(C(C)(C)O)n2)cc1-n1c(C)cc(OCc2ncc(F)cc2F)c(Cl)c1=O [ATI-450], the Deaths ([1]; MAD cohort) was 0, the “Discontinuations due to TEAEs” value ([1]; MAD cohort) was 0 and the “Number of TEAEs” value ([1]; MAD cohort) was 24. The “Patients reporting TEAEs” value ([1]; MAD cohort) was 12 (50.0) n (%), the “Serious TEAEs” value ([1]; MAD cohort) was 0 and the “Subjects with TEAEs considered related to study drug” value (“Subjects” below) ([1]; SAD 10 mg cohort) was 0 subjects. The “Subjects” value ([1]; SAD 30 mg cohort (nausea, headache, dizziness)) was 2 [33%] subjects, the “Subjects” value ([1]; SAD 50 mg cohort (headache)) was 1 [17%] subjects and the “Subjects” value ([1]; SAD 100 mg cohort (dizziness)) was 1 subjects. For the same compound, the “Findings in vital signs, electrocardiograms, or clinical laboratory values” ([1]; SAD and MAD cohorts) was “No clinically significant findings”, the “TEAE: Abdominal pain” value [1, 8] was 2 (4.2) n (%) and the “TEAE: Constipation” value [1, 8] was 3 (6.3) n (%). For the same compound, the “TEAE: Dizziness” value [1, 8] was 6 (12.5) n (%), the “TEAE: Headache” value [1, 8] was 10 (20.8) n (%) and the “TEAE: Nausea” value [1, 8] was 2 (4.2) n (%). For the same compound, the “TEAE: Upper respiratory tract infection” value [1, 8] was 3 (6.3) n (%), the “TEAE: Vomiting” value [1, 8] was 0 n (%) and the Deaths ([1]; SAD cohort) was 0. The “Discontinuations due to TEAEs” value ([1]; SAD cohort) was 0, the “Number of TEAEs” value ([1]; SAD cohort) was 15 and the “Patients reporting TEAEs” value ([1]; SAD cohort) was 7 (29.2) n (%). The “Serious TEAEs” value ([1]; SAD cohort) was 0, the Tmax [2] was 2 to 4 h and the half-life [2] was 8.5 to 11.2 h. For the same compound, the AUC(0-inf) ([2]; 10 mg) was 285 ± 78.4 ng·h/mL, the AUC(0-t) ([2]; 10 mg) was 276 ± 77.8 ng·h/mL and the Cmax ([2]; 10 mg) was 39.4 ± 10.4 ng/mL. It also gave a Tmax ([2]; 10 mg) of 2 h, a Vd/F ([2]; 10 mg) of 430 ± 124 L and a half-life ([2]; 10 mg) of 8.5 ± 3.2 h. The AUC(0-inf) ([2]; 30 mg) was 1100 ± 247 ng·h/mL, the AUC(0-t) ([2]; 30 mg) was 1070 ± 244 ng·h/mL and the Cmax ([2]; 30 mg) was 122 ± 33.4 ng/mL. For the same compound, the Tmax ([2]; 30 mg) was 4 h, the Vd/F ([2]; 30 mg) was 451 ± 202 L and the half-life ([2]; 30 mg) was 10.7 ± 3.3 h. For the same compound, the AUC(0-inf) ([2]; 50 mg) was 1460 ± 270 ng·h/mL, the AUC(0-t) ([2]; 50 mg) was 1430 ± 254 ng·h/mL and the Cmax ([2]; 50 mg) was 161 ± 20.4 ng/mL. The Tmax ([2]; 50 mg) was 3 h, the Vd/F ([2]; 50 mg) was 445 ± 94.7 L and the half-life ([2]; 50 mg) was 9.1 ± 2.4 h. The AUC(0-inf) ([2]; 100 mg) was 3650 ± 523 ng·h/mL, the AUC(0-t) ([2]; 100 mg) was 3490 ± 476 ng·h/mL and the Cmax ([2]; 100 mg) was 426 ± 111 ng/mL. For the same compound, the Tmax ([2]; 100 mg) was 2 h, the Vd/F ([2]; 100 mg) was 440 ± 190 L and the half-life ([2]; 100 mg) was 11.2 ± 5.8 h. The CL/F ([2]; single dose 10 mg) was 37.0 ± 8.8 L/h, the CL/F ([2]; single dose 30 mg, one subject excluded) was 28.4 ± 7.1^a L/h and the CL/F ([2]; single dose 50 mg) was 35.1 ± 6.3 L/h. For the same compound, the CL/F ([2]; single dose 100 mg) was 27.9 ± 4.3 L/h, the “Increase in AUC0-inf across dose range” value ([2]; single doses, 10 to 100 mg) was about 12.8 fold and the “Increase in AUC0-t across dose range” value ([2]; single doses, 10 to 100 mg) was about 12.6 fold. The “Increase in Cmax across dose range” value ([2]; single doses, 10 to 100 mg) was “approximately 10.8 fold”, the CLss/F ([3]; 10 mg BID, day 7, mean ± SD) was 37.4 ± 10.9 L/h and the Cmin ([3]; 10 mg BID, day 7, mean ± SD) was 8.1 ± 3.1 ng/mL. For the same compound, the “Rac, AUCtau (accumulation ratio for AUCtau)” value ([3]; 10 mg BID, day 7, mean ± SD) was 1.4 ± 0.3, the “Rac, Cmax (accumulation ratio for Cmax)” value ([3]; 10 mg BID, day 7, mean ± SD) was 1.6 ± 0.6 and the CLss/F ([3]; 30 mg BID, day 7, mean ± SD) was 33.9 ± 5.9 L/h. The Cmin ([3]; 30 mg BID, day 7, mean ± SD) was 28.8 ± 10.7 ng/mL, the “Rac, AUCtau (accumulation ratio for AUCtau)” value ([3]; 30 mg BID, day 7, mean ± SD) was 1.4 ± 0.3 and the “Rac, Cmax (accumulation ratio for Cmax)” value ([3]; 30 mg BID, day 7, mean ± SD) was 1.2 ± 0.3. For the same compound, the CLss/F ([3]; 50 mg BID, day 7, mean ± SD) was 37.3 ± 11.7 L/h, the Cmin ([3]; 50 mg BID, day 7, mean ± SD) was 58.7 ± 32.8 ng/mL and the “Rac, AUCtau (accumulation ratio for AUCtau)” value ([3]; 50 mg BID, day 7, mean ± SD) was 1.3 ± 0.4. For the same compound, the “Rac, Cmax (accumulation ratio for Cmax)” value ([3]; 50 mg BID, day 7, mean ± SD) was 1.3 ± 0.5, the “Increase in AUCtau over dose range” value ([3]; 10 to 50 mg BID, day 1) was 5.9 fold and the “Increase in Cmax over dose range” value ([3]; 10 to 50 mg BID, day 1) was 5.4 fold. For the same compound, the “Increase in AUCtau over dose range” value ([3]; 10 to 50 mg BID, day 7) was 5.2 fold, the “Increase in Cmax over dose range” value ([3]; 10 to 50 mg BID, day 7) was 4.2 fold and the “Day of administration by which steady state appeared to be reached” value ([3]; all BID dose levels, based on mean Ctrough days 2 through 6) was at most 2 days. The AUC ([3]; human, plasma, oral, 10 mg) was 288 ± 81.5 ng·h/mL, the AUC(0-t) ([3]; human, plasma, oral, 10 mg) was 365 ± 111 ng·h/mL and the Cmax at 7 day ([3]; human, plasma, oral, 10 mg) was 51.8 ± 15.8 ng/mL. The Vd/F ([3]; human, plasma, oral, 10 mg) was 517 ± 203 L, the concentration at 7 day ([3]; human, plasma, oral, 10 mg) was 24 ± 6.8 ng/mL and the half-life ([3]; human, plasma, oral, 10 mg, t1/2, 10 mg BID, day 7, mean ± SD) was 9.6 ± 2.1 h. For the same compound, the Tmax at 7 day ([3]; human, plasma, oral, 10 mg, 10 mg BID, day 7) was 2 h, the AUC ([3]; human, plasma, oral, 30 mg) was 909 ± 163 ng·h/mL and the AUC(0-t) ([3]; human, plasma, oral, 30 mg) was 1200 ± 309 ng·h/mL. The Cmax at 7 day ([3]; human, plasma, oral, 30 mg) was 146 ± 33.6 ng/mL, the Vd/F ([3]; human, plasma, oral, 30 mg) was 483 ± 85.1 L and the concentration at 7 day ([3]; human, plasma, oral, 30 mg) was 75.6 ± 13.4 ng/mL. For the same compound, the half-life ([3]; human, plasma, oral, 30 mg, t1/2, 30 mg BID, day 7, mean ± SD) was 10.3 ± 3.2 h, the Tmax at 7 day ([3]; human, plasma, oral, 30 mg, 30 mg BID, day 7) was 2 h and the AUC ([3]; human, plasma, oral, 50 mg) was 1510 ± 660 ng·h/mL. It also gave an AUC(0-t) ([3]; human, plasma, oral, 50 mg) of 2260 ± 1070 ng·h/mL, a Cmax at 7 day ([3]; human, plasma, oral, 50 mg) of 219 ± 77.8 ng/mL and a Vd/F ([3]; human, plasma, oral, 50 mg) of 586 ± 163 L. The concentration at 7 day ([3]; human, plasma, oral, 50 mg) was 126 ± 55 ng/mL, the half-life ([3]; human, plasma, oral, 50 mg, t1/2, 50 mg BID, day 7, mean ± SD) was 11.6 ± 3.7 h and the Tmax at 7 day ([3]; human, plasma, oral, 50 mg, 50 mg BID, day 7) was 3 h. It also gave a half-life ([3]; human, plasma, oral, Mean t1/2 across all SAD and MAD cohorts, all SAD and MAD cohorts) of 9 to 12 h, a half-life ([3]; human, plasma, oral, Mean terminal t1/2 across doses, 10 to 50 mg BID, day 7) of 9 to 12 h and a Tmax ([3]; human, plasma, oral, Median tmax across all SAD and MAD cohorts, all SAD and MAD cohorts) of 2 to 4 h. The “Imax (maximum percent inhibition)” value [4] was “greater than 96%”, the “Imax (maximum percent inhibition)” value (TNF-α; [9]) was “greater than 96%” and the “Inhibition of TNF-α versus baseline” value (TNF-α; [10]) was “up to 92.7%”. For the same compound, the “Imax (maximum percent inhibition)” value (IL-1β; [9]) was 74%, the “Inhibition of IL-1β versus baseline” value (IL-1β; [10]) was at most 83.0% and the inhibition at 50 mg (IL-6 [5]; Homo sapiens, 168 h, read-out: IL-6 inhibition) was over 50%. For the same compound, the “Imax (maximum percent inhibition)” value (IL-6 [5]; [9]) was “greater than 96%”, the “Potency for inhibiting IL-6” value (IL-6 [6]) was “comparable to that for TNF-α and IL-8” and the Neutrophil count (neutrophils; day 7 (baseline 3318.4 cells/μL)) was 2514.4 cells/μL. The “Mean reduction in neutrophils” value (neutrophils; day 7 versus baseline) was 24%, the “Effect in arthritis model” value [7] was “joint protective effects and preserved bone mineral density” and the “Effect on bone marrow levels of IL-1β” value (murine model of NOMID; NOMID mice, relative to placebo) was “reduction in bone marrow levels of IL-1β”. For the same compound, the Effect on disease (murine model of NOMID; transgenic NOMID mice) was “dramatic attenuation of disease”.
